Laboratory results as given in PubChem BioAssay AID602319 (The Scripps Research Institute Molecular Screening Center, 2012).
Calls of active or inactive are those of the source.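 The calls were made as follows: active = inhibition of at least 50% at 0.01 µM compound; inactive = the rest.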

Target: Monoacylglycerol lipase ABHD6 (Mus musculus) (UniProt Q8R2Y0)
Test: ABHD6 inhibition in mouse proteome, late-stage follow-up, selectivity assay for DAGLb inhibitor project, biochemical, gel-based competitive ABPP, fluorescence, in vitro (AID 602319)
Conditions: Neuro-2A membrane proteome, HT-01 probe, stronger effect = higher value
How it was run: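 Measure: % inhibition relative to DMSO control; Test system: Neuro-2A mouse neuroblastoma membrane proteome with endogenous ABHD6; Quantity: proteome 1 mg/mL; Control set: DMSO vehicle high, gel background low; Technique: SDS-PAGE with in-gel fluorescence scan, band integrated optical density; Times: compound preincubation 30 min, probe labelling 30 min, 37 °C; Buffer or medium: DPBS.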

Monoacylglycerol lipase ABHD6 (Mus musculus), sequence (Q8R2Y0 whole entry, looked up): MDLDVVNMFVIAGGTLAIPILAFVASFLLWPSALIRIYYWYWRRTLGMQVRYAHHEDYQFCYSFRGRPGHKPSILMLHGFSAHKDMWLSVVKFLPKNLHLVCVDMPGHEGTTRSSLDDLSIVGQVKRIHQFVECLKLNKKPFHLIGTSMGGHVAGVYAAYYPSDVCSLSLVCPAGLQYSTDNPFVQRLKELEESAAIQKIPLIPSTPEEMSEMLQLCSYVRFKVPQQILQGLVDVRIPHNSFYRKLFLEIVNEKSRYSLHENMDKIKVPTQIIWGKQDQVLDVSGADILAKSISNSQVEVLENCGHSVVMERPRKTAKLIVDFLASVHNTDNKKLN

| SMILES | inhibition (ABHD6 inhibition, at 0.001 µM) [%] | inhibition (at 0.01 µM) |
| --- | --- | --- |
| COc1ccccc1-c1ccc(-c2cn(C(=O)N3CCCCC3CCc3ccccc3)nn2)cc1 (centres undefined) | 27 | 70% |
| NC(=O)c1ccc(-c2ccc(-c3cn(C(=O)N4CCCCC4c4ccccc4)nn3)cc2)cc1 (centres undefined) | 17 | 27% (inactive) |
| O=C(O)c1ccc(-c2ccc(-c3cn(C(=O)N4CCCCC4CCc4ccccc4)nn3)cc2)cc1 (centres undefined) | 7 | 10% (inactive) |
| O=C(N1CCCCC1c1ccccc1)n1cc(-c2ccc(-c3ccccc3)cc2)nn1 (centres undefined) | 18 | 66% |
| O=C(N1CCCCC1c1ccccc1)n1cc(-c2ccc(-c3ccc(CO)cc3)cc2)nn1 (centres undefined) | 18 | 47% (inactive) |
| COc1ccccc1-c1ccc(-c2cn(C(=O)N3CCC(Cc4ccccc4)CC3)nn2)cc1 | 78 | 100% |
| O=C(N1CCCCC1Cc1ccccc1)n1cc(-c2ccc(-c3cccc(CO)c3)cc2)nn1 (centres undefined) | 41 | 90% |
| O=C(N1CCCCC1c1ccccc1)n1cc(C(O)(c2ccccc2)c2ccccc2)nn1 (centres undefined) | 32 | 47% (inactive) |
| O=C(c1ccc(-c2ccc(-c3cn(C(=O)N4CCCCC4Cc4ccccc4)nn3)cc2)cc1)N1CCCCC1 (centres undefined) | 9 | 79% |
| COc1ccccc1-c1ccc(-c2cn(C(=O)N3CCCCC3c3ccccc3)nn2)cc1 (centres undefined) | 32 | 90% |
| COc1ccc(-c2ccc(-c3cn(C(=O)N4CCCCC4c4ccccc4)nn3)cc2)cc1 (centres undefined) | 8 | 18% (inactive) |
| O=C(N1CCCCC1CCc1ccccc1)n1cc(-c2ccc(-c3ccccc3)cc2)nn1 (centres undefined) | 21 | 40% (inactive) |
| COc1ccccc1-c1ccc(-c2cn(C(=O)N3CCCC(Cc4ccccc4)C3)nn2)cc1 (centres undefined) | 53 | 100% |
| O=C(O)c1cccc(-c2ccc(-c3cn(C(=O)N4CCCCC4CCc4ccccc4)nn3)cc2)c1 (centres undefined) | 33 | 94% |
| O=C(O)c1cccc(-c2ccc(-c3cn(C(=O)N4CCCCC4c4ccccc4)nn3)cc2)c1 (centres undefined) | 36 | 100% |
| O=C(N1CCCCC1c1ccccc1)n1cc(-c2ccc(-c3ccccc3CO)cc2)nn1 (centres undefined) | 38 | 98% |
| O=C(c1ccc(-c2ccc(-c3cn(C(=O)N4CCCCC4c4ccccc4)nn3)cc2)cc1)N1CCCCC1 (centres undefined) | 35 | 94% |
